Shown are actives, neighbours in structure and some others; about 4% of the full set was active somewhere.
NR3A LBD binder = binders of NR3A ligand-binding domain, primary screen, biophysical, differential scanning fluorimetry, uHTS; Glutamate receptor ionotropic, NMDA 3A (GRIN3A) ligand-binding domain; NR3A LBD differential scanning fluorimetry, Tm shift; 0% = protein alone, 100% = glycine-bound protein; Tm shift relative to glycine control, % at 25 µM; actives 2.5% (n = 340,000); AID 1259313, 2017;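 active means melting temperature shift of at least 10% of the positive control shift, at one fixed dose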
SENP1 FRET inh = human SENP1 catalytic domain inhibitors, primary screen, biochemical, FRET, uHTS | Sentrin-specific protease 1 (Homo sapiens), Q9P0U3 | recombinant SENP1 catalytic domain, CyPet-SUMO1-YPet FRET cleavage | inhibition, % at 10 µM | actives 0.21% (n = 360,000) | AID 624204, 2012;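 active means inhibition at least 30% at 10 µM, raw YFP signal under a set limit, fluorescence ratio 0.5 to 1.5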;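 further: 0% = enzyme with DMSO and 100% = no enzyme wells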
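System: Recombinant human SENP1 catalytic domain, His6-tagged | Incubation: Enzyme reaction for 50 min at room temperature, dark | Medium: Tris pH 8 with BME, BSA, NP40 and catalase | Also added: 25 nM SUMO1 FRET substrate | Compound: 10 µM single point, 0.5% DMSO | Measured by: FRET fluorescence in CFP and YFP emission channels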
H9c2 protect = cardioprotection against H2O2-induced cell death, primary screen, uHTS, H9c2 cells, ATPLite luminescence. AID 588492, 2011. protection from H2O2 cell death, % at 20 µM. actives 0.63% (n = 360,000). H9c2 cardiomyocytes, H2O2 injury protection, 2 h;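 active means compounds giving at least 50% protection of heart cells from peroxide-induced death in the single-dose screen, raw or plate-pattern-corrected value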;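 further: 0% = DMSO wells with peroxide and 100% = DMSO wells without peroxide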
iPSC survival up = enhancers of single-cell hiPSC survival, primary screen, ATPlite luminescence; survival enhancement, % at 20 µM; actives 0.044% (n = 360,000); AID 602274, 2012; 100% = ROCK inhibitor wells, 0% = DMSO; in the data active means survival enhancement above about 18%;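 further: cells exposed to compounds for 16 hours before the ATP read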
FAS-TE inh = FAS thioesterase domain inhibitors, primary screen, biochemical, fluorescence intensity, uHTS; actives 0.67% (n = 360,000); Fatty acid synthase (Homo sapiens), P49327; inhibition, % at 15 µM; recombinant FAS-TE, OMFH fluorogenic substrate, fluorescence endpoint;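 active means compounds whose normalised, plate-corrected inhibition of enzyme fluorescence in the single-dose primary screen is 50% or more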;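 further: 0% = DMSO with enzyme and 100% = substrate without enzyme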
Arr AP2 block = inhibitors of beta-arrestin/AP2 binding, primary screen, biochemical, GPCR trafficking, flow cytometry | FITC-arrestin peptide / GST-AP2 beads; AP2 beta2 appendage carries R879A mutation | AID 504490, 2011 | inhibition, % at 10 µM | actives 0.31% (n = 340,000);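 active means inhibition above a set limit, near 3 SD of compounds lacking own fluorescence, cut at about 54% in these data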;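 further: plate controls were DMSO wells for no effect and 5 µM unlabelled arrestin peptide for full effect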
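System: GST-AP2 R879A bound to glutathione beads, E. coli-expressed. Also added: 50 nM FITC-arrestin peptide. Schedule: compound with beads 12 min RT, then probe 1 h RT. Signal: bead flow cytometry, FITC channel. Read-out basis: percent response.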
FAS-TE conf = FAS thioesterase domain inhibitors, confirmation, biochemical, fluorescence intensity, single concentration; shares compounds with FAS-TE inh; recombinant FAS-TE, OMFH fluorogenic substrate; inhibition, % at 15 µM; actives 45% (n = 2,300); AID 624325, 2012;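 active means compounds inhibiting the enzyme by at least 50% at 15 µM in any one of the replicates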;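 further: 0% = enzyme with DMSO only and 100% = wells lacking enzyme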
* marks the source's active call; other numbers are inactive results; · = no result given.

SMILES | NR3A LBD binder | SENP1 FRET inh | H9c2 protect | iPSC survival up | FAS-TE inh | Arr AP2 block | FAS-TE conf
CCN(CC)C(=O)C1=C(C)N(Cc2ccc(OC)cc2)C(=O)C(CC(=O)NCC2CCCCC2)C1 (centres undefined) | · | -1 | -6 | -1 | -4 | · | ·
CC(=O)Nc1ccc(C(=O)OCC(=O)Nc2ccccc2Sc2ccccc2)cc1 | -11 | 1 | -9 | 0 | 24 | 5 | ·
O=C(CN1CCN(S(=O)(=O)c2ccc(Cl)c(C(F)(F)F)c2)CC1)NC(=O)NC1CCCCC1 | -4 | 0 | -19 | 0 | 77* | -4 | 20*
COc1cccc(C(=O)Nc2nc3ccccc3s2)c1 | 3 | -4 | -14 | -1 | 8 | 18 | ·
Cc1ccccc1N=Nc1ccc(O)c2ncccc12 | -5 | 2 | 38 | 0 | 7 | 26 | ·
Cc1ccc2c(c1)[C@H]1[C@H](CO2)[C@H](c2ccccc2)[C@]2(C)C(=O)Nc3cc(F)c(F)cc3C(=O)N12 | 2 | -1 | -6 | -2 | 76* | -4 | 21
CCN(Cc1ccccc1)C(=O)COC(=O)c1cc(Cl)nc(Cl)c1 | -2 | 3 | 4 | 1 | 55* | -28 | 66*
C/C(=N\NC(=O)CN1CCCCC1)c1ccccc1O | 1 | 0 | 5 | -1 | -2 | 24 | ·
CCCCN(CCCNC(=O)c1ccc2c(c1)NC(=O)CN2C)c1ccccc1 | · | -80 | -15 | -2 | 14 | · | ·
CC(C)COc1ccc(-c2nn(-c3ccccc3)cc2/C=C2/SC(=S)N(CC(=O)O)C2=O)cc1 | 3 | -7 | -2 | -1 | 78* | 3 | 10
O=S(=O)(/N=C(/Sc1ccccc1)c1ccccc1)c1ccccc1 | 2 | 0 | 52* | 0 | 57* | 34 | 32
O=C1N=c2ccc([N+](=O)[O-])cc2=C1c1sc(=O)[nH]c1O | -1 | 3 | 20 | 0 | 56* | 9 | 66*
COc1ccc(Nc2nc(C)c(-c3ccccc3)s2)cc1 | 8 | 2 | -8 | -2 | 18 | 1 | ·
O=C(CC1Sc2ncnn2C1=O)Nc1ccc(Br)cc1 (centres undefined) | 0 | -10 | -19 | 4 | -3 | 11 | ·
O=S(=O)(NCC(c1cccnc1)N1CCN(c2ccc(F)cc2)CC1)c1cc(F)ccc1F (centres undefined) | -22 | -2 | 6 | -2 | 0 | -6 | ·
O=C(Cn1cc(C(=O)C2CC2)c2ccccc21)NCc1ccc2c(c1)OCO2 | -1 | -2 | 9 | 4 | 59* | 6 | 55*
C/C(=N\NC(=O)c1ccccc1)c1ccccc1F | 0 | 0 | 5 | 0 | -10 | 3 | ·
NC(=O)c1cccc(-c2coc3c(C(=O)NCc4ccccc4)cccc23)c1 | · | 2 | 0 | -1 | -10 | · | ·
CCC1CCCCN1c1ccc([N+](=O)[O-])cc1/C=N/NC(=O)Cn1c2ccccc2c(=O)c2ccccc21 (centres undefined) | -2 | -65 | -1 | -2 | 60* | 12 | 21
Cc1ccc(NC(=O)C(OC(=O)c2ccc(C=O)cc2)c2ccccc2)cc1Cl (centres undefined) | 6 | 3 | -11 | -1 | 50* | -2 | 11
CC(C)Nc1nc(Cl)nc(NCCOc2ccccc2)n1 | -3 | 1 | 1 | 2 | 30 | 3 | ·
N#CC1(NC(=O)COC(=O)c2cc([N+](=O)[O-])ccc2N2CCOCC2)CCCCC1 | -1 | 2 | 0 | 1 | 68* | 37 | 80*

Screens: PubChem BioAssay, several laboratories
